Values after ≈ are worked out from the molar mass of the structure shown.
How the values were obtained:
Salmonella [1] = assay: Antimicrobial activity against Salmonella serogroup O9 by broth microdilution method; assay type: functional
How it was run: (§1)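 Clinical isolates from Taiwan; tigecycline and tetracycline MICs by broth microdilution per CLSI guidelines, tested over 0.03 μg/ml to 128 μg/ml; a control strain was included.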

[2] = Antimicrobial activity against Salmonella serotype Choleraesuis by broth microdilution method; assay type: functional, Salmonella enterica subsp. enterica serovar Choleraesuis; details: Salmonella enterica
How it was run: (§2)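 Tigecycline MICs for clinical isolates (Taiwan) were determined by broth microdilution over 0.03 to 128 μg/ml. A control strain was included, and its MICs had to fall within the recommended range. Susceptible, intermediate and resistant categories were assigned from the MICs using US FDA and EUCAST breakpoints.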

Aeromonas hydrophila [3] = assay: Antimicrobial activity against Aeromonas hydrophila by broth microdilution method; assay type: functional; how it was run: as §1
Vibrio cholerae [4] = assay: Antimicrobial activity against Vibrio cholerae non-O1 assessed as percent tetracyclin-resistant isolate at 0.12 to 16 ug/ml by broth microdilution method; assay type: functional
Salmonella [5] = assay: Antimicrobial activity against Salmonella serogroup O7 assessed as percent tetracyclin-resistant isolate at 1 to >128 ug/ml by broth microdilution method; assay type: functional
How it was run: (§3)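 Tetracycline MICs for clinical isolates were determined by broth microdilution over 0.03 to 128 μg/ml. The reported value is the rate of isolates not susceptible to tetracycline for each species or serogroup.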

Aeromonas sobria [6] = assay: Antimicrobial activity against Aeromonas sobria by broth microdilution method; assay type: functional; how it was run: as §1
Aeromonas caviae [7] = assay: Antimicrobial activity against Aeromonas caviae by broth microdilution method; assay type: functional; how it was run: as §1
Salmonella [8] = assay: Antimicrobial activity against Salmonella serogroup O8 assessed as percent tetracyclin-resistant isolate at 1 to >128 ug/ml by broth microdilution method; assay type: functional; how it was run: as §3
Vibrio [9] = assay: Antimicrobial activity against tetracycline-susceptible Vibrio sp. Isolate by broth microdilution method; assay type: functional; how it was run: as §1
Salmonella [10] = assay: Antimicrobial activity against Salmonella serogroup O9 assessed as percent tetracyclin-resistant isolate at 1 to >128 ug/ml by broth microdilution method; assay type: functional; how it was run: as §3
Aeromonas sp. [11] = assay: Antimicrobial activity against tetracycline-susceptible Aeromonas sp. isolate by broth microdilution method; assay type: functional; how it was run: as §1
Salmonella [12] = assay: Antimicrobial activity against tetracycline-susceptible Salmonella sp. Isolate by broth microdilution method; assay type: functional; how it was run: as §1
Aeromonas sp. [13] = assay: Antimicrobial activity against tetracycline-nonsusceptible Aeromonas sp. isolate by broth microdilution method; assay type: functional; how it was run: as §1
Aeromonas caviae [14] = assay: Antimicrobial activity against Aeromonas caviae assessed as percent tetracyclin-resistant isolate at 0.25 to >16 ug/ml by broth microdilution method; assay type: functional; how it was run: as §3
Salmonella [15] = assay: Antimicrobial activity against tetracycline-nonsusceptible Salmonella sp. Isolate by broth microdilution method; assay type: functional; how it was run: as §1
Aeromonas hydrophila [16] = assay: Antimicrobial activity against Aeromonas hydrophila assessed as percent tetracyclin-resistant isolate at 0.25 to >16 ug/ml by broth microdilution method; assay type: functional; how it was run: as §3
[17] = Antimicrobial activity against Salmonella serotype Choleraesuis assessed as percent tetracyclin-resistant isolate at 1 to >128 ug/ml by broth microdilution method; assay type: functional, Salmonella enterica subsp. enterica serovar Choleraesuis; how it was run: as §3
Vibrio [18] = assay: Antimicrobial activity against tetracycline-nonsusceptible Vibrio sp. Isolate by broth microdilution method; assay type: functional; how it was run: as §1
Salmonella typhimurium [19] = assay: Antimicrobial activity against Salmonella serotype Typhimurium assessed as percent tetracyclin-resistant isolate at 1 to >128 ug/ml by broth microdilution method; assay type: functional, Salmonella enterica subsp. enterica serovar Typhimurium; how it was run: as §3
Salmonella [20] = assay: Antimicrobial activity against Salmonella serogroup O8 by broth microdilution method; assay type: functional; how it was run: as §1
Salmonella typhimurium [21] = assay: Antimicrobial activity against Salmonella serotype Typhimurium by broth microdilution method; assay type: functional, Salmonella enterica subsp. enterica serovar Typhimurium; details: Salmonella enterica; how it was run: as §1
Aeromonas sobria [22] = assay: Antimicrobial activity against Aeromonas sobria assessed as percent tetracyclin-resistant isolate at 0.25 to >16 ug/ml by broth microdilution method; assay type: functional; how it was run: as §3
Vibrio cholerae [23] = assay: Antimicrobial activity against Vibrio cholerae non-O1 by broth microdilution method; assay type: functional; how it was run: as §2
Salmonella [24] = assay: Antimicrobial activity against Salmonella serogroup O7 by broth microdilution method; assay type: functional; how it was run: as §1
Aeromonas caviae [25] = assay: Antimicrobial activity against tigecycline-intermediate Aeromonas caviae isolate by broth microdilution method; assay type: functional; how it was run: as §1

`CN(C)[C@@H]1C(O)=C(C(N)=O)C(=O)[C@@]2(O)C(O)=C3C(=O)c4c(O)cccc4[C@@](C)(O)[C@H]3C[C@@H]12` [TETRACYCLINE] gave an MIC90 (Salmonella [1]) greater than 128 µg/mL, an MIC90 [2] greater than 128 µg/mL and an MIC90 (Aeromonas hydrophila [3]) of 16 µg/mL (≈ 36 µM). The Activity (Vibrio cholerae [4]) was 8%, the Activity (Salmonella [5]) was 38% and the MIC90 (Aeromonas sobria [6]) was 16 µg/mL (≈ 36 µM). For the same molecule, the MIC90 (Aeromonas caviae [7]) was 16 µg/mL (≈ 36 µM), the Activity (Salmonella [8]) was 71% and the MIC (Vibrio [9]) was no more than 4 µg/mL. It also gave an Activity (Salmonella [10]) of 16%, an MIC (Aeromonas sp. [11]) of no more than 4 µg/mL and an MIC (Salmonella [12]) of no more than 4 µg/mL. It also gave an MIC (Aeromonas sp. [13]) of no less than 8 µg/mL, an Activity (Aeromonas caviae [14]) of 37% and an MIC (Salmonella [15]) of no less than 8 µg/mL. For the same molecule, the Activity (Aeromonas hydrophila [16]) was 36%, the Activity [17] was 84% and the MIC (Vibrio [18]) was no less than 8 µg/mL. It also gave an Activity (Salmonella typhimurium [19]) of 65%, an MIC90 (Salmonella [20]) greater than 128 µg/mL and an MIC90 (Salmonella typhimurium [21]) greater than 128 µg/mL. It also gave an Activity (Aeromonas sobria [22]) of 57%, an MIC90 (Vibrio cholerae [23]) of 1 µg/mL (≈ 2.25 µM) and an MIC90 (Salmonella [24]) greater than 128 µg/mL. It also gave an MIC (Aeromonas caviae [25]) greater than 128 µg/mL.

— ChEMBL document CHEMBL1629548, “In vitro activities of tigecycline against clinical isolates of Aeromonas, Vibrio, and Salmonella species in Taiwan” (2008)
